The test system of data set [1] is Rattus norvegicus. Nature of the data set: Drug level in Sprague-Dawley rat at 2 mg/kg, iv. The conditions noted are these: in vivo.
Data set [2] is described as follows: Systemic clearance in Sprague-Dawley rat at 2 mg/kg, iv administered as bolus dose. Details: dose 2 mg/kg, route intravenous. Format: ADME, organism-based. The conditions noted are these: in vivo. The procedure, abridged: (§1)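 Male Sprague-Dawley rats (n=3 per group), jugular/femoral cannulated, fed. Single IV bolus of 2 mg/kg in 5% dextrose/0.5% lactic acid, pH 3.5, at 1 mL/kg. Jugular blood sampled 0–1440 min into EDTA. Plasma measured by LC/MS/MS (LOQ 1 ng/mL, BLQ set to zero). Non-compartmental analysis with linear trapezoidal AUC; CL = Dose/AUC0-∞, Vdss = MRT·CL, t1/2 = 0.693/λ.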

Data set [3] concerns the target Serine/threonine-protein kinase mTOR (Homo sapiens) (UniProt P42345). In words: Binding affinity to mTOR (unknown origin) by DELFIA.
Data set [4] is described as follows: AUC (0 to infinity) in Sprague-Dawley rat at 2 mg/kg, iv administered as bolus dose. Format: ADME, organism-based. Also noted: time infinity, dose 2 mg/kg, route intravenous. The conditions noted are these: plasma. The gist of the method:
as §1

Data set [5] addresses Phosphatidylinositol 4,5-bisphosphate 3-kinase catalytic subunit gamma isoform (Homo sapiens) (UniProt P48736). In words: Binding affinity to PI3K-gamma (unknown origin) by fluorescence polarization assay.
Data set [6] is described as follows: Volume of distribution at steady state in Sprague-Dawley rat at 2 mg/kg, iv administered as bolus dose. The conditions noted are these: in vivo, read-out: Vdss. Also noted: dose 2 mg/kg, route intravenous. In kind it is ADME, organism-based. The procedure, abridged: as §1
The nature of data set [7]: Drug metabolism in cynomolgus monkey liver microsomes assessed as (rac)-1-(4-(4-(6-hydroxy-3-oxa-8-azabicyclo[3.2.1]octan-8-yl)-6-morpholino-1,3,5-triazin-2-yl)phenyl)-3-(pyridin-4-yl)urea formation at 0.02 mM after 60 mins by LC-MS analysis. In kind it is ADME, Macaca fascicularis. The conditions noted are these: 1 h, 20 µM.
For data set [8], the system named is Liver microsome. Nature of the data set: Drug metabolism in human liver microsomes assessed as (1R,5R,6R)-1-(4-(4-(6-hydroxy-3-oxa-8-azabicyclo[3.2.1]octan-8-yl)-6-morpholino-1,3,5-triazin-2-yl)phenyl)-3-(pyridin-4-yl)urea formation at 0.02 mM after 60 mins by 1H-13C-HSQC spectra analysis. In kind it is ADME. The conditions noted are these: 20 µM. The gist of the method: (§2)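 Parent at 0.02 mM was incubated with human liver microsomes (1 mg/mL protein) in 0.1 M potassium phosphate pH 7.4 with 5 mM NADPH and 8 mM MgCl₂, at 37 °C for 60 min. Reactions were quenched with 2% formic acid in acetonitrile and the metabolite isolated by semi-preparative C18 HPLC. Identity was checked by LC/MS on C18 with an acetonitrile/5 mM ammonium acetate gradient.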

The subject of data set [9] is Liver microsome. In words: Drug metabolism in human liver microsomes assessed as (rac)-1-(4-(4-(6-hydroxy-3-oxa-8-azabicyclo[3.2.1]octan-8-yl)-6-morpholino-1,3,5-triazin-2-yl)phenyl)-3-(pyridin-4-yl)urea formation at 0.02 mM after 60 mins by LC-MS analysis. The conditions noted are these: 1 h, 20 µM. In kind it is ADME. The gist of the method:
as §2

The nature of data set [10]: Elimination half life in Sprague-Dawley rat at 2 mg/kg, iv administered as bolus dose. The conditions noted are these: in vivo, read-out: beta t1/2 (converted). Details: dose 2 mg/kg, route intravenous. In kind it is ADME, organism-based. The gist of the method:
as §1

The test system of data set [11] is Liver microsome. In words: Drug metabolism in human liver microsomes assessed as (1R,5R,6R)-1-(4-(4-(6-hydroxy-3-oxa-8-azabicyclo[3.2.1]octan-8-yl)-6-morpholino-1,3,5-triazin-2-yl)phenyl)-3-(pyridin-4-yl)urea formation at 0.02 mM after 60 mins by 1H-13C-HSQC spectra analysis. The conditions noted are these: 20 µM.
Data set [12] deals with Phosphatidylinositol 4,5-bisphosphate 3-kinase catalytic subunit alpha isoform (Homo sapiens) (UniProt P42336). Nature of the data set: Binding affinity to PI3K-alpha (unknown origin) by fluorescence polarization assay.
The nature of data set [13]: Drug metabolism in cynomolgus monkey liver microsomes assessed as hydroxylated product formation after 60 mins by LC-MS analysis. Format: ADME, Macaca fascicularis. The conditions noted are these: 1 h. The gist of the method: (§3)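 Single enantiomers incubated with male rat, cynomolgus monkey or human liver microsomes (1 mg/mL) plus cytosol (2 mg/mL). Cofactors: NADPH 5 mM, MgCl2 8 mM, GSH 2 mM and UDPGA 2 mM, in 0.1 M phosphate, pH 7.4, at 37 °C for 60 min. Precipitated with 2% formic acid in acetonitrile, dried, reconstituted, and analysed by LC/MS (C18, 10–40% acetonitrile/5 mM ammonium acetate).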

Data set [14] relates to Liver microsome. In words: Drug metabolism in Sprague-Dawley rat liver microsomes assessed as hydroxylated product formation after 60 mins by LC-MS analysis. In kind it is ADME. The conditions noted are these: 1 h. The procedure, abridged: as §3
A short description of data set [15]: Retention time of the compound by HPLC analysis. Format: physicochemical.
Data set [16] deals with Liver microsome. Nature of the data set: Drug metabolism in human liver microsomes assessed as hydroxylated product formation after 60 mins by LC-MS analysis. In kind it is ADME. The conditions noted are these: 1 h. The procedure, abridged: as §3
Data set [17] has as its system Liver microsome. Nature of the data set: Drug level in human liver microsomes treated with 1-(4-(4-(3-oxa-8-azabicyclo[3.2.1]octan-8-yl)-6-morpholino-1,3,5-triazin-2-yl)phenyl)-3-(pyridin-4-yl)urea at 0.02 mM after 60 mins by 1H-13C-HSQC spectra analysis. In kind it is ADME. The conditions noted are these: 20 µM. The procedure, abridged:
(§4)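 Human liver microsomes at 1 mg/mL protein with substrate at 0.02 mM, 5 mM NADPH and 8 mM MgCl2 in 0.1 M potassium phosphate, pH 7.4. Incubated at 37 °C for 60 min. Stopped with 2% formic acid in acetonitrile and centrifuged. Metabolite isolated by semi-preparative C18 HPLC, then characterised by LC/MS (C18, acetonitrile/5 mM ammonium acetate gradient) and NMR.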

In data set [18] the test system is Liver microsome. In words: Drug level in human liver microsomes treated with 1-(4-(4-(3-oxa-8-azabicyclo[3.2.1]octan-8-yl)-6-morpholino-1,3,5-triazin-2-yl)phenyl)-3-(pyridin-4-yl)urea by NMR analysis. In kind it is ADME. The gist of the method: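 Metabolite isolated from the human liver microsome incubation and quantified by 1H NMR. A calibration curve was built from parent-compound spectra at 5 concentrations, using the averaged integration of aromatic protons (δ 8.37, 8.30, 7.55, 7.44). Metabolite concentration was read from that curve; spectra were referenced to residual solvent.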

The nature of data set [19]: Drug level in cynomolgus monkey liver microsomes treated with 1-(4-(4-(3-oxa-8-azabicyclo[3.2.1]octan-8-yl)-6-morpholino-1,3,5-triazin-2-yl)phenyl)-3-(pyridin-4-yl)urea at 0.02 mM after 60 mins by LC-MS analysis. Format: ADME, Macaca fascicularis. The conditions noted are these: 1 h, 20 µM.
Data set [20] relates to Liver microsome. In words: Drug level in human liver microsomes treated with 1-(4-(4-(3-oxa-8-azabicyclo[3.2.1]octan-8-yl)-6-morpholino-1,3,5-triazin-2-yl)phenyl)-3-(pyridin-4-yl)urea at 0.02 mM after 60 mins by LC-MS analysis. In kind it is ADME. The conditions noted are these: 1 h, 20 µM. The gist of the method: as §4

We go through four compounds from ChEMBL document CHEMBL3526043, “Application of quantitative NMR in pharmacological evaluation of biologically generated metabolites: implications in drug discovery” (Drug Metab Dispos, 2011).

Phosphatidylinositol 4,5-bisphosphate 3-kinase catalytic subunit gamma isoform (Homo sapiens), sequence (P48736 whole entry, looked up, canonical isoform): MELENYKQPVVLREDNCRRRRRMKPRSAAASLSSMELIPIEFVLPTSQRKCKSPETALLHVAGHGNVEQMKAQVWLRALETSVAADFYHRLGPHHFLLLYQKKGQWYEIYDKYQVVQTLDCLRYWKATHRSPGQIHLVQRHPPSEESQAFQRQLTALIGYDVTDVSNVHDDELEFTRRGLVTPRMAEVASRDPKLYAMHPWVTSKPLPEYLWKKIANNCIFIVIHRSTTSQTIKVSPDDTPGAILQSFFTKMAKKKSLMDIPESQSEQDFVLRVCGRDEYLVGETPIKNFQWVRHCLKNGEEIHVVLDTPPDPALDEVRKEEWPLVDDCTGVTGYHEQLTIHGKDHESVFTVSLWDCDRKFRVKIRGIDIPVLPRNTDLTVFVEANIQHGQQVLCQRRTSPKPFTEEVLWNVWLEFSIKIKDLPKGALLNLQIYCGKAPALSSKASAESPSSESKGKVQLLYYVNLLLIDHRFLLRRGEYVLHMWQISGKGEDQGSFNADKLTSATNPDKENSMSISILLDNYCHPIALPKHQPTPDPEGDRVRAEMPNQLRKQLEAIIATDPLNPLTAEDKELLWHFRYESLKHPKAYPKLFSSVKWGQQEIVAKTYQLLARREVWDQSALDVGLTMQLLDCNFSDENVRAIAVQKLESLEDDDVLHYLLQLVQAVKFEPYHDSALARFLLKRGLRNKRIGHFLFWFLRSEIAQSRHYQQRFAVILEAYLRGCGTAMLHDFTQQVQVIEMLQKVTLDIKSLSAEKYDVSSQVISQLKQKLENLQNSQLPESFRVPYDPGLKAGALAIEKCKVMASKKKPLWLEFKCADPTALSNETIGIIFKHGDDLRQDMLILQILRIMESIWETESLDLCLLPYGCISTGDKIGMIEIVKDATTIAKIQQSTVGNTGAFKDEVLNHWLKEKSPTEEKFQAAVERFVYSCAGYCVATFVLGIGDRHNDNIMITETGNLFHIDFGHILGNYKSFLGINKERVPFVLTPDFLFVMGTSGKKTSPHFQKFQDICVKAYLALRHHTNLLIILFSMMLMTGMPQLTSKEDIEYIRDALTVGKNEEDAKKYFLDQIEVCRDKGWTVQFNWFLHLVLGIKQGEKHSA
Phosphatidylinositol 4,5-bisphosphate 3-kinase catalytic subunit alpha isoform (Homo sapiens), sequence (P42336 whole entry, canonical isoform): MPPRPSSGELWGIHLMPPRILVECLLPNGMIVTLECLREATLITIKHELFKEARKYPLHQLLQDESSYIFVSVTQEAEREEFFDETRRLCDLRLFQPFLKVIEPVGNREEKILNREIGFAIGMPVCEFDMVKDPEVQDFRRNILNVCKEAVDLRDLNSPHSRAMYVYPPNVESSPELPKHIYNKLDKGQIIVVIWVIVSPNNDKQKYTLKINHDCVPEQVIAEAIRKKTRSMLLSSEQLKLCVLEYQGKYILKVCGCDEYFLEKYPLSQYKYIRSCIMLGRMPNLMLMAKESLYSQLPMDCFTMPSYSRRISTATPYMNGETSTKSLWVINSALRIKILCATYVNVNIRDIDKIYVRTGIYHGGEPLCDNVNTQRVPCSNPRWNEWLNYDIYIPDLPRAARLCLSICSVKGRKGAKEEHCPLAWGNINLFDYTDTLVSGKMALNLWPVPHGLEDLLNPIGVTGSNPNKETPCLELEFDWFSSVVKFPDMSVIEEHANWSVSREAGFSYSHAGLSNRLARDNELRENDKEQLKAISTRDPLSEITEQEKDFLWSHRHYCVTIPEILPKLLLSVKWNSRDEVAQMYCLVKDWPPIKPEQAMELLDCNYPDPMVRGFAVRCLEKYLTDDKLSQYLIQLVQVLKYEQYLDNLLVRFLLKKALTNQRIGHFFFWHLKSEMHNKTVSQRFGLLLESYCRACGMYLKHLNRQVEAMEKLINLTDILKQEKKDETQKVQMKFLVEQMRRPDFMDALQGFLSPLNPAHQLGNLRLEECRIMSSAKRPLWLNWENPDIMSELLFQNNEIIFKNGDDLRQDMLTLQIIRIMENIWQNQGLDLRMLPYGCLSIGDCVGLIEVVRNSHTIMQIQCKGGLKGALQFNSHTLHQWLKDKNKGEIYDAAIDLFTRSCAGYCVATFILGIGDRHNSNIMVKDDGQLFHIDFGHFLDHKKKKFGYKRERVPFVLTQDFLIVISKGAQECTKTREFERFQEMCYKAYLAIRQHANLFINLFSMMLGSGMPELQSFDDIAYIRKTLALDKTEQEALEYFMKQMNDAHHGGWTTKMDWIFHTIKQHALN

For `O=C(Nc1ccncc1)Nc1ccc(-c2nc(N3CCOCC3)nc(N3C4CCC3COC4)n2)cc1` [PKI-179], in data set [1], the Drug uptake entry is given as “metabolite_not_detected”. The compound further showed a clearance in [2] of 38.3 mL/min/kg. For the same compound, the Activity amounted to 0.5 nM in data set [3], 51 nM in data set [5] and 8 nM in data set [12]. The compound further returned a total exposure AUC(0-inf) in data set [4] of 867 ng·h/mL. In addition, the Vd in data set [6] was determined as 2.4 L/kg. For the same compound, the Drug metabolism result in data set [7], in data set [8], in [9] and in data set [11] was “metabolite_detected” each time. Also, in data set [10], the half-life is 54 min.
In the case of `O=C(Nc1ccncc1)Nc1ccc(-c2nc(N3CCOCC3)nc(N3[C@H]4COC[C@@H]3[C@H](O)C4)n2)cc1`, the Drug uptake result in data set [1] is “metabolite_not_detected”. Besides, the Drug metabolism entry in [13] is “metabolite_not_detected”; in data set [16], “metabolite_not_detected”; in data set [17], “metabolite_detected”. Besides, the Stability entry in data set [14] is recorded as “Stable”. In data set [2], this compound had a clearance of 107 mL/min/kg. The area under the curve AUC(0-inf) in data set [4] came out at 315 ng·h/mL. Besides, the values for the Activity in [5] and in data set [12] were 50 nM and 4 nM, respectively. For the same compound, the Vd in data set [6] was found to be 1.5 L/kg. Besides, the Retention_time in [15] stood at 10.2 min. The half-life in data set [10] is 42 min.
`O=C(Nc1ccncc1)Nc1ccc(-c2nc(N3CCOCC3)nc(N3[C@@H]4COC[C@H]3[C@@H](O)C4)n2)cc1`: the Drug uptake result in [1] is reported as “metabolite_not_detected”. Besides, the Drug metabolism result in data set [13], in data set [16] and in [17] was “metabolite_detected” in each case. The Stability entry in data set [14] is recorded as “Stable”. Also, the clearance in data set [2] is 123 mL/min/kg. The total exposure AUC(0-inf) in data set [4] turned out to be 283 ng·h/mL. For the same compound, the Activity is 93 nM in [5] and 9 nM in data set [12]. In addition, the Vd in data set [6] stood at 0.9 L/kg. Also, the Retention_time in [15] was determined as 13.4 min. The half-life in data set [10] was 12 min.
In the case of `O=C(Nc1ccncc1)Nc1ccc(-c2nc(N3CCOCC3)nc(N3C4COCC3C(O)C4)n2)cc1` (racemic), in data set [18], the Drug uptake came to 1.72 mM. The Drug metabolism result in data set [19] and in [20] was “metabolite_detected” in each case. Moreover, the Activity in data set [3] was found to be 0.8 nM; in [5], 33 nM; in data set [12], 4 nM.
